Assay results: ChEMBL document CHEMBL1140411, “Deoxyuridine triphosphate nucleotidohydrolase as a potential antiparasitic drug target” (J Med Chem, 2005)

How the values were obtained:
[1] = molecular target: T1, dUTP pyrophosphatase (Plasmodium falciparum 3D7, UniProt Q8II92); test: Inhibitory constant against Plasmodium falciparum deoxyuridine 5'-triphosphate nucleotidohydrolase expressed in Escherichia coli BL21 (DE3) cells
T1 sequence (Q8II92 whole entry): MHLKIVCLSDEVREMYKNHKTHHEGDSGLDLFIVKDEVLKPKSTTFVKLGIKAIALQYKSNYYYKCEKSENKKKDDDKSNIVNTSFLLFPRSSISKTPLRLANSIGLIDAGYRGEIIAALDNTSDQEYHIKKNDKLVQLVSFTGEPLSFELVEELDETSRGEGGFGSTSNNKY
Method in brief: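 Recombinant PfdUTPase expressed in E. coli BL21(DE3) and purified by phosphocellulose and gel filtration to ~96% purity. Continuous stopped-flow assay following proton release with cresol red/bicine (50:2000 µM, 573 nm). Mix: 30 nM enzyme, 50 µM dUTP, 5 mM MgCl2, 2.5 mM DTT, 1.25 mg/mL BSA, 100 mM KCl. KMapp from integrated Michaelis-Menten fits, plotted against [I] to give Ki.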

[2] = molecular target: T2, Deoxyuridine 5'-triphosphate nucleotidohydrolase, mitochondrial (Homo sapiens, UniProt P33316); test: Inhibitory constant against human deoxyuridine 5'-triphosphate nucleotidohydrolase expressed in Escherichia coli BL21 (DE3) cells
T2 sequence (P33316 whole entry): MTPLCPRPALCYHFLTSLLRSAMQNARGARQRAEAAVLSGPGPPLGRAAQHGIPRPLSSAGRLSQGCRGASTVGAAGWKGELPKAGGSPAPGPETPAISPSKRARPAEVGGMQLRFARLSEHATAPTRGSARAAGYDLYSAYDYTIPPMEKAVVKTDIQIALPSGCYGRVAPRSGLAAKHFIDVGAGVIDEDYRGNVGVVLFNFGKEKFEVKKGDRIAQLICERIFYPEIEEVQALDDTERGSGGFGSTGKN
Method in brief: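 Human dUTPase expressed in E. coli BL21(DE3) and purified like the Plasmodium enzyme (phosphocellulose, then gel filtration). dUTP hydrolysis followed continuously by stopped-flow as pH-indicator absorbance (cresol red/bicine, 50:2000 µM, 573 nm). Apparent KM from integrated Michaelis-Menten fits at each inhibitor concentration; Ki from linear KMapp versus [I].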

[3] = tested on: Plasmodium falciparum; test: In vitro inhibitory activity against Plasmodium falciparum as [3H]hypoxanthine (50 uL) incorporation at 37C; type: functional, organism-based
[4] = tested on: L6; test: In vitro cytotoxicity aganist rat skeletal myoblasts (L-6 cells) after 72 hours; type: functional, cell-based; details: L6, 72 h
Method in brief: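 L-6 rat skeletal myoblasts seeded at 4 × 10^4 cells/mL in RPMI 1640 with 10% FBS and 2 mM L-glutamine. After 24 h, medium replaced with a serial drug dilution, then 72 h at 37 °C, 5% CO2. Alamar Blue added for a further 2-4 h. Fluorescence read at ex 536/em 588 nm. Run twice independently, in duplicate.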

[5] = molecular target: T3, dUTP pyrophosphatase (Plasmodium falciparum 3D7) (UniProt Q8II92); test: Selectivity index for Plasmodium falciparum deoxyuridine 5'-triphosphate nucleotidohydrolase defined as (Ki Human)/(Ki Plasmodium falciparum)
T3 sequence (whole entry): T1 sequence (Q8II92 whole entry)
Method in brief: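 Ratio of human dUTPase Ki to P. falciparum dUTPase Ki. Both Ki values came from stopped-flow pH-indicator assays following dUTP hydrolysis, with Ki derived from the dependence of apparent KM on inhibitor concentration.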

[6] = tested on: Trypanosoma cruzi; test: In vitro growth inhibitory activity against Trypanosoma cruzi in rat L-6 cells upon incubation at 37 degrees C in 5% CO2 atmosphere for 4 days; type: functional, organism-based; details: L6, 96 h
Method in brief: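 L-6 cells seeded at 2000 cells/well in RPMI 1640 with 10% FBS and 2 mM L-glutamine. After 24 h, 5000 T. cruzi Tulahuen C2C4 LacZ trypomastigotes added with serial drug dilutions, then 4 days at 37 °C, 5% CO2. CPRG/Nonidet substrate added and colour read at 540 nm after 2-4 h. IC50 from sigmoidal curve. Twice independently, in duplicate.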

[7] = molecular target: T4, dUTP pyrophosphatase (Leishmania major, UniProt O15826); test: Inhibitory constant against Leishmania major deoxyuridine 5'-triphosphate nucleotidohydrolase
T4 sequence (O15826 whole entry): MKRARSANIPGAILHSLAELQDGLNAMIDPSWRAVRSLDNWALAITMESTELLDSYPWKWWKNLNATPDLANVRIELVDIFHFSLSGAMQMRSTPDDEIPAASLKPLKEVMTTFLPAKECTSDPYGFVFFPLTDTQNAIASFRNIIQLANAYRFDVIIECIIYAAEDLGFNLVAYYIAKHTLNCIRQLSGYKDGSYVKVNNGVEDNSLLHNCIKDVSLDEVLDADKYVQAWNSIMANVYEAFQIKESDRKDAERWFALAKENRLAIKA

[8] = tested on: Trypanosoma brucei rhodesiense; test: Inhibitory constant against Trypanosoma brucei rhodesiense upon incubation with the compound at 37 degrees C under a 5% CO2 atmosphere for 72 hours; type: functional, organism-based
[9] = tested on: Leishmania donovani; test: In vitro growth inhibitory activity against Leishmania donovani amastigotes at 37 degrees C under a 5% CO2 atmosphere for 96 hours; type: functional, organism-based
Method in brief: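 Mouse peritoneal macrophages in RPMI 1640 with 10% heat-inactivated FBS, infected after 24 h with L. donovani amastigotes at 3:1 (amastigote:macrophage). Free amastigotes washed out at 4 h. Next day, drug-containing medium added for 96 h at 37 °C, 5% CO2. Slides methanol-fixed and Giemsa-stained. Percentage of infected macrophages scored microscopically versus control; IC50 by linear regression. Twice independently, in duplicate.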

SMILES	Ki [1] [µM]	Ki [2] [µM]	IC50 [3] [µM]	IC50 [4] [µM]	SI [5]	IC50 [6] [µM]	Ki [7] [µM]	IC50 [8] [µM]	IC50 [9] [µM]
CC(C)(C)[Si](C)(C)OC1CC(n2ccc(=O)[nH]c2=O)OC1CNC(c1ccccc1)(c1ccccc1)c1ccccc1 (stereo unspecified)	313	> 1000	1.8	7.8	> 3	97	> 1000	2.7	–
CCOP(=O)(CC(=O)OC[C@H]1O[C@@H](n2ccc(=O)[nH]c2=O)C[C@@H]1O)OCC	123	> 1000	98	168	> 8	> 222	> 1000	123	> 74
O=c1ccn(C2C=CC(COC(c3ccccc3)(c3ccccc3)c3ccccc3)O2)c(=O)[nH]1 (stereo unspecified)	1.9	157	> 11	–	83	44	798	55	> 66
CCCCCCCCCCCCCCCC(=O)OCC1C=CC(n2ccc(=O)[nH]c2=O)O1 (stereo unspecified)	256	350	> 11	–	1.4	> 201	> 1000	113	> 67
O=c1ccn(C2C=CC(CO[Si](c3ccccc3)(c3ccccc3)c3ccccc3)O2)c(=O)[nH]1 (stereo unspecified)	1.3	> 1000	1	85	> 769	42	350	1.6	13
O=c1ccn(C2CC(F)C(COC(c3ccccc3)(c3ccccc3)c3ccccc3)O2)c(=O)[nH]1 (stereo unspecified)	5	457	2	35	91	29	177	47	–
CCOP(=O)(CC(=O)NCC1OC(n2ccc(=O)[nH]c2=O)CC1O)OCC (stereo unspecified)	324	> 1000	78	–	> 3	> 222	> 1000	41	29
O=c1ccn([C@H]2C=C[C@@H](CO)O2)c(=O)[nH]1	298	> 1000	214	–	> 3	170	> 1000	72	–
CC(C)(C)[Si](OC[C@H]1O[C@@H](n2ccc(=O)[nH]c2=O)C[C@@H]1O)(c1ccccc1)c1ccccc1	–	806	6.6	23	192	45	> 1000	3	–
NS(=O)(=O)OCC1C=CC(n2ccc(=O)[nH]c2=O)O1 (stereo unspecified)	254	> 1000	163	–	> 4	> 311	> 1000	> 311	–
CC(C)[Si](OC[C@H]1O[C@@H](n2ccc(=O)[nH]c2=O)C[C@@H]1O)(C(C)C)C(C)C	227	> 1000	> 13	25	> 4	58	> 1000	8	–
O=C(NCC1OC(n2ccc(=O)[nH]c2=O)CC1O)C12CC3CC(CC(C3)C1)C2 (stereo unspecified)	426	> 1000	> 13	–	> 2	> 231	> 1000	> 231	–
O=c1ccn(C2C=CC(COP(=O)(Oc3ccccc3)Oc3ccccc3)O2)c(=O)[nH]1 (stereo unspecified)	99	> 1000	54	–	> 10	> 204	> 1000	68	–
CC(C)(C)[Si](C)(C)O[C@H]1C[C@H](n2ccc(=O)[nH]c2=O)O[C@@H]1COS(N)(=O)=O	88	324	40	–	3.7	160	> 1000	104	> 7
NS(=O)(=O)NC(=O)OC[C@H]1O[C@@H](n2ccc(=O)[nH]c2=O)C[C@@H]1O	468	> 1000	20	–	> 2	> 194	314	90	> 65
CC(C)(C)[Si](C)(C)OCC1OC(n2ccc(=O)[nH]c2=O)CC1F (stereo unspecified)	628	–	> 14	–	> 1.6	37	> 1000	59	> 87
O=c1ccn(C2CC(O)C(CNCc3ccccc3)O2)c(=O)[nH]1 (stereo unspecified)	111	> 1000	> 16	–	> 9	> 83	> 1000	17	–
CC(C)(C)[Si](OCC1OC(n2ccc(=O)[nH]c2=O)CC1F)(c1ccccc1)c1ccccc1 (stereo unspecified)	89	808	8.8	16	9.1	32	> 1000	29	–
CC(C)(C)[Si](C)(C)OCC1C=CC(n2ccc(=O)[nH]c2=O)O1 (stereo unspecified)	10	56.4	51	–	5.6	110	> 1000	73	–
Cc1ccc(S(=O)(=O)NCC2OC(n3ccc(=O)[nH]c3=O)CC2O)cc1 (stereo unspecified)	> 1000	> 1000	> 13	> 236	–	> 236	> 1000	102	> 79
O=c1ccn(C2CC(O)C(CNC(c3ccccc3)(c3ccccc3)c3ccccc3)O2)c(=O)[nH]1 (stereo unspecified)	0.2	46	–	44	230	44	304	48	–
CC(C)(C)[Si](C)(C)O[C@H]1C[C@H](n2ccc(=O)[nH]c2=O)O[C@@H]1COC(=O)NS(N)(=O)=O	244	> 1000	37	–	> 4	> 152	> 1000	12	> 51
O=c1ccn([C@H]2C[C@H](O)[C@@H](COC(c3ccccc3)(c3ccccc3)c3ccccc3)O2)c(=O)[nH]1	–	18	–	–	10	306	> 1000	24	> 64
O=c1ccn([C@H]2C[C@H](O)[C@@H](CO[Si](c3ccccc3)(c3ccccc3)c3ccccc3)O2)c(=O)[nH]1	–	909	–	–	325	71	> 1000	15	–
O=c1ccn([C@H]2C[C@H](F)[C@@H](CO)O2)c(=O)[nH]1	–	–	> 21	> 391	–	> 130	–	100	> 391
CC(C)(C)[Si](OCC1C=CC(n2ccc(=O)[nH]c2=O)O1)(c1ccccc1)c1ccccc1 (stereo unspecified)	–	–	3	67	> 833	33	178	55	–
